Data set [1] has as its system COLO 320. Nature of the data set: Induction of apoptosis in human COLO320 cells preincubated assessed as late apoptosis at 20 uM for 40 mins measured after 24 hrs using annexin V/propidium iodide staining by flow cytometry. The format is functional. The essentials:
(§1)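 COLO 320 MDR cells at 2 × 10^5/mL were exposed to agent for 40 min at 37 °C, with 1% DMSO as solvent control. Cells were then washed twice in PBS and cultured overnight at 37 °C, 5% CO2. After 24 h, supernatant and trypsin-detached cells were pooled and centrifuged. Staining used an annexin V-FITC/propidium iodide kit (rapid protocol), read immediately by flow cytometry.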

Data set [2] in a line: Induction of cell death in human COLO320 cells preincubated at 20 uM for 40 mins measured after 24 hrs using annexin V/propidium iodide staining by flow cytometry. Type of data set: functional, COLO 320. The essentials:
(§2)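 COLO 320 MDR cells in RPMI 1640 with 10% FBS, at 2 × 10^5/mL, were exposed for 40 min at 37 °C, with 1% DMSO as the solvent control. Cells were washed twice in PBS, then kept in medium overnight at 37 °C, 5% CO2. After 24 h, supernatant and trypsin-detached cells were pelleted and resuspended in PBS. Annexin V-FITC/PI quadrants were read by flow cytometry.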
Background: Flow cytometry measures light scatter and fluorescence of single cells or particles in a stream.

Data set [3] addresses T1, ATP-dependent translocase ABCB1 (Homo sapiens, UniProt P08183). Briefly: Inhibition of MDR1-mediated rhodamine 123 uptake expressed in mouse L5178Y cells assessed as fluorescence activity ratio at 20 ug/mL after 10 mins by flow cytometry relative to parent cells. Type of data set: cell-based. The settings on record: in the assay text read “20 uM” for “20 ug/mL”. The essentials:
(§3)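 Mouse L5178Y cells, parental and human MDR1-transfected (kept with 60 ng/mL colchicine), were held at 2 × 10^6/mL in serum-free McCoy's 5A and given compound (2, 6, 20, 60 μM) for 10 min at room temperature. […] Rhodamine-123 (5.2 μM final) followed for 20 min at 37 °C; cells were washed twice into PBS. FL-1 of 10 000 cells was read by flow cytometry. FAR = treated/untreated MDR versus PAR.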

In data set [4] the target is T1, ATP-dependent translocase ABCB1. Nature of the data set: Inhibition of MDR1-mediated rhodamine 123 uptake expressed in mouse L5178Y cells assessed as fluorescence activity ratio at 6 uM after 10 mins by flow cytometry relative to parent cells.
For data set [5] the target is unchanged. Nature of the data set: Inhibition of MDR1-mediated rhodamine 123 uptake expressed in mouse L5178Y cells assessed as fluorescence activity ratio at 2 ug/mL after 10 mins by flow cytometry relative to parent cells. The format is cell-based. The settings on record: in the assay text read “2 uM” for “2 ug/mL”. The essentials:
as §3

Data set [6] shares this target. Briefly: Inhibition of MDR1-mediated rhodamine 123 uptake expressed in human COLO320 cells assessed as fluorescence activity ratio at 2 ug/mL after 10 mins by flow cytometry relative to parent cells. The settings on record: in the assay text read “2 uM” for “2 ug/mL”. The format is cell-based. The essentials:
(§4)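 COLO 320 MDR cells (and COLO 205) were held at 1 × 10^6/mL in serum-free RPMI 1640 and given compound (2 or 20 μM) for 10 min at room temperature. […] Rhodamine-123 (5.2 μM final) followed for 20 min at 37 °C; cells were washed twice into PBS. FL-1 of 10 000 cells was read by flow cytometry. FAR was calculated from treated/untreated resistant versus sensitive cells.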

For data set [7] the target is unchanged. Nature of the data set: Inhibition of MDR1-mediated rhodamine 123 uptake expressed in mouse L5178Y cells assessed as fluorescence activity ratio at 60 ug/mL after 10 mins by flow cytometry relative to parent cells. Conditions: in the assay text read “60 uM” for “60 ug/mL”. Type of data set: cell-based. The essentials:
as §3

Data set [8] concerns COLO 320. Nature of the data set: Induction of apoptosis in human COLO320 cells preincubated assessed as early apoptosis at 20 uM for 40 mins measured after 24 hrs using annexin V/propidium iodide staining by flow cytometry. The format is functional. The essentials: as §1
Data set [9] concerns the target T1, ATP-dependent translocase ABCB1. Briefly: Inhibition of MDR1-mediated rhodamine 123 uptake expressed in human COLO320 cells assessed as fluorescence activity ratio at 20 ug/mL after 10 mins by flow cytometry relative to parent cells. The format is cell-based. The settings on record: in the assay text read “20 uM” for “20 ug/mL”. The essentials:
as §4

In data set [10] the test system is COLO 320. Nature of the data set: Induction of apoptosis in human COLO320 cells preincubated assessed as late apoptosis at 200 uM for 40 mins measured after 24 hrs using annexin V/propidium iodide staining by flow cytometry. The format is functional. The essentials:
as §1

Data set [11] deals with COLO 320. Briefly: Induction of apoptosis in human COLO320 cells preincubated assessed as early apoptosis at 200 uM for 40 mins measured after 24 hrs using annexin V/propidium iodide staining by flow cytometry. Type of data set: functional. The essentials:
as §1

Data set [12] is described as follows: Induction of cell death in human COLO320 cells preincubated at 200 uM for 40 mins measured after 24 hrs using annexin V/propidium iodide staining by flow cytometry. The format is functional, COLO 320. The essentials:
as §2

The target in data set [13] is T1, ATP-dependent translocase ABCB1. Nature of the data set: Inhibition of MDR1-mediated rhodamine 123 uptake expressed in human COLO320 cells assessed as fluorescence activity ratio at 2 uM after 10 mins by flow cytometry relative to parent cells.
Data set [14] has the same target. Briefly: Inhibition of MDR1-mediated rhodamine 123 uptake expressed in mouse L5178Y cells assessed as fluorescence activity ratio at 2 uM after 10 mins by flow cytometry relative to parent cells.

T1 sequence (P08183 whole entry): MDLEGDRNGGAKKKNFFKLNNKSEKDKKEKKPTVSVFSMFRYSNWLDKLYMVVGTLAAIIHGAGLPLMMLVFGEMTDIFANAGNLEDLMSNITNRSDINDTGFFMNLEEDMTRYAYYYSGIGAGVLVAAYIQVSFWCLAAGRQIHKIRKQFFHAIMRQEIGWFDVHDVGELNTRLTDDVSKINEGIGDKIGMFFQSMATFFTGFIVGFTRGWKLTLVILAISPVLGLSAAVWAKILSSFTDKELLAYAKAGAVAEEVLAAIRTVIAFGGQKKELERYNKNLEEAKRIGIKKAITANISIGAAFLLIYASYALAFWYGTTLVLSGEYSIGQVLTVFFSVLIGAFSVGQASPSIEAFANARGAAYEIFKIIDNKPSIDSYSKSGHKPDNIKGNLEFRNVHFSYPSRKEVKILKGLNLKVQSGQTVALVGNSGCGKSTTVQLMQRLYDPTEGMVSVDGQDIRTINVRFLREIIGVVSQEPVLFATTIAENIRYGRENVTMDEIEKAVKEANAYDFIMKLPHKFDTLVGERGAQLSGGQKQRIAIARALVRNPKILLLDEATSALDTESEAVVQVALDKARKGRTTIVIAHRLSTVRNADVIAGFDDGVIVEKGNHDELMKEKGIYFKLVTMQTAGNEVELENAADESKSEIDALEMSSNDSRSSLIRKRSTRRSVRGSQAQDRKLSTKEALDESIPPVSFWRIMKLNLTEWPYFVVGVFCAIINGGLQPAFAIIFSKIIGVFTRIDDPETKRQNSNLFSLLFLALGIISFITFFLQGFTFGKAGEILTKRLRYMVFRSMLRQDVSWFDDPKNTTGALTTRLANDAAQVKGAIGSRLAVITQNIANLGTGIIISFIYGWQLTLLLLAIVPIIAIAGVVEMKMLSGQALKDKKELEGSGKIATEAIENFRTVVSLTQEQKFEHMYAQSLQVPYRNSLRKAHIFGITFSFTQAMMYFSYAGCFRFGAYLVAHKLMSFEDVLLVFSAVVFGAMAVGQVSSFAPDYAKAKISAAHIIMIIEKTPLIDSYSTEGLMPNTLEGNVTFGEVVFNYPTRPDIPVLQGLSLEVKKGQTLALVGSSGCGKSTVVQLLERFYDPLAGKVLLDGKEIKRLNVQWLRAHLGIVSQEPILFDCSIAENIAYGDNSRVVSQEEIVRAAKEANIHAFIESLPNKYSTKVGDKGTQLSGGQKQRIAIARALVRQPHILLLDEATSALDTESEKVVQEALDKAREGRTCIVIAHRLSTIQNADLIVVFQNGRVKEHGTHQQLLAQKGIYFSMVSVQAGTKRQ

In the case of `CC(=O)O[C@@H]1[C@@H](OC(C)=O)C(C)(C)/C=C/[C@H](C)C(=O)[C@@]2(OC(C)=O)C[C@@H](C)[C@H](OC(=O)c3ccccc3)/C2=C/[C@](C)(O)[C@H]1OC(C)=O`, the Activity in the data set with COLO 320 [1] was determined as 4.6%; in [2], 0.9%; with COLO 320 [8], 4.4%. The Ratio in [3] amounted to 10.1; in data set [4] it was 1.4; in data set [5], 0.9; in data set [6] it was 0.7; in data set [7], 43.4; in [9], 3.
Turning to `c1ccc2c(c1)Nc1c(ccc3ccccc13)S2`, the Activity in the data set with COLO 320 [10] worked out at 58.56%; in the data set on COLO 320 [11] it was 17.55%; in [12] it was 3.24%.
In the case of `CC(=O)O[C@H]1[C@H](OC(C)=O)/C(C)=C\[C@H]2[C@@H](OC(=O)c3ccccc3)[C@@H](C)C[C@]2(OC(C)=O)[C@@H](OC(C)=O)[C@@H](C)/C=C/C(C)(C)[C@@H]1OC(C)=O` (relative stereo) [EUPHOMELLIFERENE A], the Activity turned out to be 7.7% in the data set on COLO 320 [1], 1.11% in data set [2] and 5.39% in the data set on COLO 320 [8]. For the same compound, the Ratio turned out to be 2 in data set [13]; 23.1 in [3]; 12.4 in data set [4]; 82.2 in data set [7]; 1.2 in data set [14]; 5.5 in data set [9].
As to `CC(=O)O[C@H]1[C@H](OC(C)=O)/C(C)=C\[C@H]2[C@@H](OC(=O)c3ccccc3)[C@@H](C)C[C@]2(O)[C@@H](OC(C)=O)[C@@H](C)/C=C/C(C)(C)[C@@H]1OC(C)=O` (relative stereo) [EUPHOMELLIFERENE B], the Activity with COLO 320 [1] is 4.93%; in data set [2], 1.11%; in the data set with COLO 320 [8] it was 3%. Moreover, the Ratio in data set [3] was 1.6; in [4], 1.4; in data set [5], 1.1; in [6] it was 0.8; in [7], 36.1; in data set [9] it was 2.8.
As to `CC(=O)O[C@H]1[C@H](OC(C)=O)/C(C)=C\[C@H]2[C@@H](OC(=O)c3ccccc3)[C@H](C)C[C@]2(O)C(=O)[C@@H](C)/C=C/C(C)(C)[C@@H]1OC(C)=O` (relative stereo) [EUPHOMELLIFERINE], the Activity with COLO 320 [1] is reported as 4.97%; in [2], 0.74%; in the data set on COLO 320 [8], 6.72%. Besides, the Ratio in data set [3] amounted to 12.1; in [4], 2.9; in [5] it was 1.1; in data set [6], 1.1; in [7], 72.9; in [9], 5.1.

(Values after ChEMBL document CHEMBL2176993, “Jatrophane diterpenes from Euphorbia mellifera and their activity as P-glycoprotein modulators on multidrug-resistant mouse lymphoma and human colon adenocarcinoma cells” (J Nat Prod, 2012).)
